Experimental data reported in ChEMBL document CHEMBL1134517, “Amphiphilic anionic analogues of galactosylceramide: synthesis, anti-HIV-1 activity, and gp120 binding” (J Med Chem, 2001).

Experiments:
Conditions in all cases: Homo sapiens
MT4 [1] = assay: Cytotoxicity was evaluated in vitro on MT-4 cells; format: functional
Summary of the method: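 Uninfected MT4 cells incubated 5 days at 37 °C with various concentrations of galactolipid in DPBS. Proliferation and viability read by colorimetric MTT assay.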

CEM-SS [2] = assay: Anti-HIV-1 activity evaluated in vitro on CEM-SS cells; format: functional, cell-based
Summary of the method: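 CEM-SS cells (RPMI, 10% fetal calf serum) infected with HIV-1 LAI grown in CEM-SS cells. Galactolipids in DPBS (or as phospholipid/cholesterol liposomes) added after viral adsorption. After 5 days, reverse transcriptase activity in supernatant measured, and inhibition calculated against untreated infected cells. IC50 taken from median-effect plot of dose-effect data. Triplicate per concentration, experiment repeated twice.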

CEM-SS [3] = assay: Cytotoxicity was evaluated in vitro on CEM-SS cells; format: functional
MT4 [4] = assay: Anti-HIV-1 activity evaluated in vitro on MT-4 cells; format: functional, cell-based
Summary of the method: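 MT4 cells (RPMI, 10% fetal calf serum) infected with HIV-1 IIIB at a dose killing 90% of cells by day 5. Compounds in DPBS added after viral adsorption. Protection from the viral cytopathic effect read by MTT viability assay. IC50 derived from curves of protection percentage against drug concentration.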

SMILES	CC50 (MT4 [1])	IC50 (CEM-SS [2])	CC50 (CEM-SS [3])	IC50 (MT4 [4])
CCCCCCCCCCCCCC(=O)NC(CO[C@@H]1O[C@H](CO)[C@H](O)[C@H](O)[C@H]1O)C(=O)NCCO (stereo not given in full)	> 100 µM	> 100 µM	> 100 µM	> 100 µM
O=C(O)CCCCCCCCCCC(=O)N(CCCCCCCC(F)(F)C(F)(F)C(F)(F)C(F)(F)C(F)(F)C(F)(F)C(F)(F)C(F)(F)F)CCO[C@@H]1O[C@H](CO)[C@H](O)[C@H](O)[C@H]1O	> 18 µM	> 18 µM	> 18 µM	> 18 µM
CCCCCCCCCCCCCCNC(=O)C(CO[C@@H]1O[C@H](CO)[C@H](O)[C@H](O)[C@H]1O)NP(=O)(O)OC (stereo not given in full)	> 100 µM	> 100 µM	> 100 µM	> 100 µM
CCCCCCCCCCCCCCNC(=O)C(CO[C@@H]1O[C@H](CO)[C@H](O)[C@H](O)[C@H]1O)NC(=O)CCC(=O)NCCS(=O)(=O)O (stereo not given in full)	> 100 µM	50 µM	> 100 µM	> 100 µM
CCCCCCCCCCCCCCNC(=O)C(N)CO[C@@H]1O[C@H](CO)[C@H](O)[C@H](O)[C@H]1O (stereo not given in full)	–	60 µM	–	–
CCCCCCCCCCCCCC(=O)NC(CO[C@@H]1O[C@H](CO)[C@H](O)[C@H](O)[C@H]1O)C(=O)NCCOS(=O)(=O)O (stereo not given in full)	> 100 µM	10 µM	> 100 µM	20 µM
O=C(O)CCCCCCCCCCCNC(=O)C(CO[C@@H]1O[C@H](CO)[C@H](O)[C@H](O)[C@H]1O)NC(=O)CCC(=O)O (stereo not given in full)	> 100 µM	> 100 µM	> 100 µM	> 100 µM
CCCCCCCCCCCCCCNC(=O)C(CO[C@@H]1O[C@H](CO)[C@H](O)[C@H](O)[C@H]1O)NC(=O)CCC(=O)O (stereo not given in full)	> 100 µM	> 100 µM	> 100 µM	> 100 µM
CCCCCCCCCCCCCCNC(=O)C(CO[C@@H]1O[C@H](CO)[C@H](O)[C@H](O)[C@H]1O)NC(=O)CCCCCCCCCCC(=O)O (stereo not given in full)	> 100 µM	> 100 µM	> 100 µM	> 100 µM
CCCCCCCCCCCCCC(=O)NC(CO[C@@H]1O[C@H](CO)[C@H](O)[C@H](O)[C@H]1O)C(=O)O (stereo not given in full)	> 100 µM	20 µM	> 100 µM	> 100 µM
NC(CO[C@@H]1O[C@H](CO)[C@H](O)[C@H](O)[C@H]1O)C(=O)NCCCCCCCCCCCC(=O)O (stereo not given in full)	> 100 µM	> 100 µM	> 100 µM	> 100 µM
NC(CO[C@@H]1O[C@H](CO)[C@H](O)[C@H](O)[C@H]1O)C(=O)NCCCCCCCCCCCC(F)(F)C(F)(F)C(F)(F)C(F)(F)C(F)(F)C(F)(F)F (stereo not given in full)	–	40 µM	–	–
CCCCCCCCCCCCCC(=O)NCC(NC(=O)CCCCCCCCCCCCC)C(=O)NCCN(CCNC(=O)C(O)C(O)C(O[C@@H]1O[C@H](CO)[C@H](O)[C@H](O)C1O)C(O)CO)CCNC(=O)C(O)C(O)C(O[C@@H]1O[C@H](CO)[C@H](O)[C@H](O)[C@H]1O)C(O)CO (stereo not given in full)	38 µM	32 µM	44 µM	33 µM
CCCCCCCCCCCCCC(=O)NCC(NC(=O)CCCCCCCCCCCCC)C(=O)NCCNC(=O)C(O)C(O)C(O[C@@H]1O[C@H](CO)[C@H](O)[C@H](O)[C@H]1O)C(O)CO (stereo not given in full)	> 100 µM	> 100 µM	> 100 µM	> 100 µM
